Active and inactive are the calls of the source. No cut-off for these calls is given here.
Key:
[1] = system: Hepatitis C virus; assay: Antiviral activity against Hepatitis C virus genotype 1b infected in human Huh-luc replicon cells after 3 days by luciferase assay; format: functional, organism-based, Hepacivirus hominis; conditions: subtype 1b, 72 h
[2] = Cytotoxicity against human Hep2 cells assessed as reduction in cell viability after 3 days by CellTiter-Glo assay; format: cell-based; conditions: HEp-2 cells
[3] = system: Hepatitis C virus; assay: Antiviral activity against Hepatitis C virus genotype 2a infected in human Huh-luc replicon cells after 3 days by luciferase assay; format: functional, organism-based, Hepacivirus hominis; conditions: subtype 2a, 72 h
[4] = system: BJ; assay: Antiproliferative activity against human BJ cells after 3 days by MTS assay; conditions: 72 h
[5] = system: MRC5; assay: Antiproliferative activity against human MRC5 cells after 3 days by MTS assay; conditions: MRC5, 72 h
[6] = system: A549; assay: Antiproliferative activity against human A549 cells after 3 days by MTS assay; format: functional, cell-based; conditions: A549, 72 h
[7] = system: CCRF-CEM; assay: Antiproliferative activity against human CCRF-CEM cells after 3 days by MTS assay; format: functional, cell-based; conditions: 72 h
[8] = Antiproliferative activity against human CEM-DNR-bulk cells after 3 days by MTS assay; conditions: 72 h
[9] = system: HCT-116; assay: Antiproliferative activity against human HCT116 cells after 3 days by MTS assay; format: functional, cell-based; conditions: HCT-116, 72 h
[10] = system: HCT-116; assay: Antiproliferative activity against p53 gene knocked out human HCT116 cells after 3 days by MTS assay; format: functional, cell-based; conditions: HCT-116, 72 h
[11] = system: K562; assay: Antiproliferative activity against human K562 cells after 3 days by MTS assay; format: functional, cell-based; conditions: K562, 72 h
[12] = Antiproliferative activity against human K562-TAX cells after 3 days by MTS assay; format: functional, cell-based; conditions: 72 h
[13] = system: U2OS; assay: Antiproliferative activity against human U2OS cells after 3 days by MTS assay; format: functional, cell-based; conditions: 72 h
[14] = system: HL-60; assay: Antiproliferative activity against human HL60 cells after 72 hrs by XTT assay; format: functional, cell-based; conditions: HL-60, 72 h
[15] = system: HepG2; assay: Antiproliferative activity against human HepG2 cells after 72 hrs by XTT assay; format: functional, cell-based; conditions: HepG2, 72 h
[16] = system: HeLa S3; assay: Antiproliferative activity against human HeLaS3 cells after 72 hrs by XTT assay; format: functional, cell-based; conditions: HeLa S3, 72 h
[17] = system: CCRF-CEM; assay: Induction of cell cycle arrest in human CCRF-CEM cells assessed as accumulation at subG1 phase at 5 times IC50 concentration after 24 hrs by propidium iodide-staining based flow cytometry (reference value: 3.45%); format: functional
[18] = system: CCRF-CEM; assay: Induction of cell cycle arrest in human CCRF-CEM cells assessed as accumulation at G0/G1 phase at IC50 concentration after 24 hrs by propidium iodide-staining based flow cytometry (reference value: 39.70%); format: functional
[19] = system: CCRF-CEM; assay: Induction of cell cycle arrest in human CCRF-CEM cells assessed as accumulation at G0/G1 phase at 5 times IC50 concentration after 24 hrs by propidium iodide-staining based flow cytometry (reference value: 39.70%); format: functional
[20] = system: CCRF-CEM; assay: Induction of cell cycle arrest in human CCRF-CEM cells assessed as accumulation at G2/M phase at IC50 concentration after 24 hrs by propidium iodide-staining based flow cytometry (reference value: 19.22%); format: functional
[21] = system: CCRF-CEM; assay: Induction of cell cycle arrest in human CCRF-CEM cells assessed as accumulation at G2/M phase at 5 times IC50 concentration after 24 hrs by propidium iodide-staining based flow cytometry (reference value: 19.22%); format: functional
[22] = system: CCRF-CEM; assay: Inhibition of mitosis in human CCRF-CEM cells assessed Ser10 H3 phosphorylation positive cells at 5 times IC50 concentration after 24 hrs by flow cytometry relative to total cell population (reference value: 1.36%); format: functional; design: scale not given: the % may be the effect or the level left
[23] = system: CCRF-CEM; assay: Inhibition of DNA synthesis in human CCRF-CEM cells assessed as DNA synthesis level at IC50 concentration after 24 hrs by BrdU incorporation assay (reference value: 43.39%); format: functional; design: scale not given: the % may be the effect or the level left
[24] = system: CCRF-CEM; assay: Inhibition of DNA synthesis in human CCRF-CEM cells assessed as DNA synthesis level at 5 times IC50 concentration after 24 hrs by BrdU incorporation assay (reference value: 43.39%); format: functional; design: scale not given: the % may be the effect or the level left
[25] = system: CCRF-CEM; assay: Inhibition of RNA synthesis in human CCRF-CEM cells assessed as RNA synthesis level at IC50 concentration after 24 hrs by BrU incorporation assay (reference value: 49.89%); format: functional; design: scale not given: the % may be the effect or the level left
[26] = system: CCRF-CEM; assay: Inhibition of RNA synthesis in human CCRF-CEM cells assessed as RNA synthesis level at 5 times IC50 concentration after 24 hrs by BrU incorporation assay (reference value: 49.89%); format: functional; design: scale not given: the % may be the effect or the level left
[27] = molecular target: Adenosine kinase (Homo sapiens, UniProt P55263); assay: Substrate activity at recombinant human ADK assessed as compound phosphorylation at 50 uM after 20 mins in presence of [3H]-adenosine by UPLC; format: ADME
Adenosine kinase, sequence (P55263 whole entry): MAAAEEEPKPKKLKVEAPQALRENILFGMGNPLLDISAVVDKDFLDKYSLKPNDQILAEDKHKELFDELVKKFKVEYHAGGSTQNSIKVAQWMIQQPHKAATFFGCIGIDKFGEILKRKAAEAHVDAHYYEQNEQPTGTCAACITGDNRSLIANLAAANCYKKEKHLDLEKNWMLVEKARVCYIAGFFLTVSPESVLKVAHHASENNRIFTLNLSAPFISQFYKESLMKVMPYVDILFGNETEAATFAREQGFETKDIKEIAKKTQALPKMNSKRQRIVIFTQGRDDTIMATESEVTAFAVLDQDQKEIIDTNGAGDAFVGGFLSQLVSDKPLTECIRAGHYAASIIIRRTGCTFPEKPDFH

[28] = Chemical stability of the compound assessed as compound remaining after 15 mins relative to control; format: physicochemical; conditions: read-out: Stability
[29] = Chemical stability of the compound assessed as compound remaining after 30 mins relative to control; format: physicochemical; conditions: read-out: Stability
[30] = Chemical stability of the compound assessed as compound remaining after 60 mins relative to control; format: physicochemical; conditions: read-out: Stability
[31] = Chemical stability of the compound assessed as compound remaining after 120 mins relative to control; format: physicochemical; conditions: read-out: Stability
[32] = Stability in human plasma assessed as compound remaining at 3.3 umol/L after 15 mins by RF-MS analysis relative to control; format: ADME, cell-free; conditions: read-out: Stability
[33] = Stability in human plasma assessed as compound remaining at 3.3 umol/L after 30 mins by RF-MS analysis relative to control; format: ADME, cell-free; conditions: read-out: Stability
[34] = Stability in human plasma assessed as compound remaining at 3.3 umol/L after 60 mins by RF-MS analysis relative to control; format: ADME, cell-free; conditions: read-out: Stability
[35] = Stability in human plasma assessed as compound remaining at 3.3 umol/L after 120 mins by RF-MS analysis relative to control; format: ADME, cell-free; conditions: read-out: Stability
[36] = Metabolic stability in human liver microsomes assessed as compound remaining at 5 umol/L after 15 mins relative to control; format: ADME, Microsome; conditions: read-out: Stability
Summary of the method: (§1)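 Human microsomal fraction; percent compound remaining over time.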

[37] = Metabolic stability in human liver microsomes assessed as compound remaining at 5 umol/L after 30 mins relative to control; format: ADME, Microsome; conditions: read-out: Stability; summary of the method: as §1
[38] = Protein binding in human plasma; format: ADME, cell-free; conditions: read-out: PPB (converted)
[39] = Effective permeability of the compound at 20 umol/L by PAMPA; format: ADME; conditions: 20 µM
[40] = system: Influenza A virus; assay: Antiviral activity against Influenza A virus (A/Mexico/4108/2009(H1N1)) infected in MDCK cells assessed as inhibited virus-induced cytopathic effect incubated for 2 days by XTT assay; format: functional, organism-based
[41] = system: Human orthopneumovirus; assay: Antiviral activity against Human respiratory syncytial virus A2 infected in Hep2 cells assessed as reduction in virus-induced cytopathic effect incubated for 4 days by CellTiter-Glo viability reagent based assay; format: functional, organism-based
[42] = system: Coxsackievirus B3; assay: Antiviral activity against Human coxsackie B3 Nancy infected in human HeLa cells assessed as inhibited virus-induced cytopathic effect incubated for 2 days by XTT assay; format: functional, organism-based
[43] = system: Human alphaherpesvirus 1; assay: Antiviral activity against human herpesvirus 1 HF infected in African green monkey Vero cells assessed as inhibited virus-induced cytopathic effect incubated for 3 days by XTT assay; format: functional, organism-based
[44] = system: dengue virus type 2; assay: Antiviral activity against Dengue virus 2 Thailand/16681/84 infected in African green monkey Vero cells assessed as inhibition of virus replication incubated for 3 days by fluorescence microscopy; format: functional, organism-based

Cc1ncnc2c1c1c(ccn1C)n2[C@@H]1O[C@H](CO)[C@@H](O)[C@H]1O
EC50 [1]: 190 nM
CC50 at 72 h [2]: > 44400 nM
EC50 [3]: 120 nM
IC50 [4]: 3910 nM
IC50 [5]: 50000 nM
IC50 [6]: 2080 nM
IC50 [7]: 210 nM
IC50 [8]: > 50000 nM
IC50 [9]: 330 nM
IC50 [10]: 330 nM
IC50 [11]: 400 nM
IC50 [12]: > 50000 nM
IC50 [13]: 610 nM
IC50 [14]: 1510 nM
IC50 [15]: 1130 nM
IC50 [16]: 1190 nM
Activity [17]: 10.99%
Activity [18]: 31.75%
Activity [19]: 34.66%
Activity [20]: 17.22%
Activity [21]: 13.14%
Activity [22]: 0.9%
Activity [23]: 48.49%
Activity [24]: 59.89%
Activity [25]: 53.62%
Activity [26]: 35.91%
Activity [27]: 42%
remaining at 0.25 h [28]: 98%
remaining at 0.5 h [29]: 97%
remaining at 1 h [30]: 93%
remaining at 2 h [31]: 91%
remaining at 0.25 h, 3.3 µM [32]: 98%
remaining at 0.5 h, 3.3 µM [33]: 83%
remaining at 1 h, 3.3 µM [34]: 81%
remaining at 2 h, 3.3 µM [35]: 79%
remaining at 0.25 h, 5 µM [36]: 99%
remaining at 0.5 h, 5 µM [37]: 98%
fraction unbound [38]: 0.71
log(permeability) [39]: -6.87
Activity [40]: inactive
Activity [41]: inactive
Activity [42]: inactive
Activity [43]: inactive
Activity [44]: inactive

Cc1ncnc2c1c1occc1n2[C@@H]1O[C@H](CO)[C@@H](O)[C@H]1O
EC50 [1]: 280 nM
CC50 at 72 h [2]: > 44400 nM
EC50 [3]: 240 nM
IC50 [4]: 7730 nM
IC50 [5]: > 50000 nM
IC50 [6]: 3190 nM
IC50 [7]: 240 nM
IC50 [8]: > 50000 nM
IC50 [9]: 450 nM
IC50 [10]: 450 nM
IC50 [11]: 410 nM
IC50 [12]: 6930 nM
IC50 [13]: 570 nM
IC50 [14]: 1200 nM
IC50 [15]: 2120 nM
IC50 [16]: 2210 nM
Activity [17]: 20.53%
Activity [18]: 44.57%
Activity [19]: 36.83%
Activity [20]: 16.12%
Activity [21]: 13.52%
Activity [22]: 0.99%
Activity [23]: 38.11%
Activity [24]: 38.88%
Activity [25]: 21.63%
Activity [26]: 0.61%
Activity [27]: 48%
remaining at 0.25 h [28]: 99%
remaining at 0.5 h [29]: 99%
remaining at 1 h [30]: 99%
remaining at 2 h [31]: 96%
remaining at 0.25 h, 3.3 µM [32]: 99%
remaining at 0.5 h, 3.3 µM [33]: 99%
remaining at 1 h, 3.3 µM [34]: 98%
remaining at 2 h, 3.3 µM [35]: 96%
remaining at 0.25 h, 5 µM [36]: 100%
remaining at 0.5 h, 5 µM [37]: 99%
fraction unbound [38]: 0.41
log(permeability) [39]: -6.88
Activity [40]: inactive
Activity [41]: inactive
Activity [42]: inactive
Activity [43]: inactive
Activity [44]: inactive

CSc1ncnc2c1c1occc1n2[C@@H]1O[C@H](CO)[C@@H](O)[C@H]1O
EC50 [1]: 280 nM
CC50 at 72 h [2]: > 44400 nM
EC50 [3]: 240 nM
IC50 [4]: 490 nM
IC50 [5]: 9370 nM
IC50 [6]: 4860 nM
IC50 [7]: 140 nM
IC50 [8]: 5570 nM
IC50 [9]: 220 nM
IC50 [10]: 210 nM
IC50 [11]: 270 nM
IC50 [12]: 2700 nM
IC50 [13]: 340 nM
IC50 [14]: 290 nM
IC50 [15]: 2010 nM
IC50 [16]: 2960 nM
Activity [17]: 14.06%
Activity [18]: 44.43%
Activity [19]: 33.16%
Activity [20]: 17.31%
Activity [21]: 13.3%
Activity [22]: 0.9%
Activity [23]: 39.68%
Activity [24]: 41.8%
Activity [25]: 0.39%
Activity [26]: 6.55%
Activity [27]: 56%
remaining at 0.25 h [28]: 99%
remaining at 0.5 h [29]: 99%
remaining at 1 h [30]: 99%
remaining at 2 h [31]: 96%
remaining at 0.25 h, 3.3 µM [32]: 99%
remaining at 0.5 h, 3.3 µM [33]: 99%
remaining at 1 h, 3.3 µM [34]: 98%
remaining at 2 h, 3.3 µM [35]: 96%
remaining at 0.25 h, 5 µM [36]: 100%
remaining at 0.5 h, 5 µM [37]: 99%
fraction unbound [38]: 0.16
log(permeability) [39]: -5.99
Activity [40]: inactive
Activity [41]: inactive
Activity [42]: inactive
Activity [43]: inactive
Activity [44]: inactive
